A short description of series [1]: Binding affinity against Muscarinic acetylcholine receptor was measured using radioligand ([3H]QNB) binding assay.
In series [2] the target is GABA-A receptor; anion channel. In words: Inhibition of [3H]muscimol binding to Gamma-aminobutyric acid (GABA-A) receptor. It counts as protein-complex assay, Rattus norvegicus.
For another series, the target named is Dopamine receptor. In words: Compound was tested for its effect on dopamine saturation analysis. Format: protein assay.
Series [3] can be described thus: Binding affinity against histamine receptor was measured using radioligand ([3H]-pyrilamine) binding assay.
Series [4] is filed under the species Rattus norvegicus. In words: Compound was tested for inhibition of conditioned avoidance response (CAR ). It counts as functional. The gist of the method: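 Rats trained to avoid an electric shock, test compound given orally, and block of the conditioned avoidance response scored. ED50 (mg/kg, po) with fiducial limits by the method of Berkson.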
Series [5] in a line: Binding affinity against desipramine receptor was measured using radioligand ([3H]desipramine) binding assay. More on the design: species or system Rattus norvegicus.
Series [6] addresses T1, Adrenergic receptor alpha-2 (Rattus norvegicus, UniProt P22086+P19328+P22909).
T1 sequence (P22086 whole entry): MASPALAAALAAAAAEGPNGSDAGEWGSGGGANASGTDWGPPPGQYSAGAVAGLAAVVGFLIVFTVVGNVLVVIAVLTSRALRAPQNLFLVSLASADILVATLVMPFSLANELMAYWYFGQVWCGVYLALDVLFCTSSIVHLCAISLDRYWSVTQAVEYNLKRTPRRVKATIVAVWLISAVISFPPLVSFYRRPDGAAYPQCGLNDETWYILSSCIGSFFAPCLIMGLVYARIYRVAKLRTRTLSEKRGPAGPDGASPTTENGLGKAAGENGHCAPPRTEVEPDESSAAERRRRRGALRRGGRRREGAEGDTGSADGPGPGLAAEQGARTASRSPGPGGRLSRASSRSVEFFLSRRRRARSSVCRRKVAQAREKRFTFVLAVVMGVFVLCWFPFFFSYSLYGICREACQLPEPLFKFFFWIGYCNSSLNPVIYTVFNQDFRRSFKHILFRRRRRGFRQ
T1 sequence (P19328 whole entry): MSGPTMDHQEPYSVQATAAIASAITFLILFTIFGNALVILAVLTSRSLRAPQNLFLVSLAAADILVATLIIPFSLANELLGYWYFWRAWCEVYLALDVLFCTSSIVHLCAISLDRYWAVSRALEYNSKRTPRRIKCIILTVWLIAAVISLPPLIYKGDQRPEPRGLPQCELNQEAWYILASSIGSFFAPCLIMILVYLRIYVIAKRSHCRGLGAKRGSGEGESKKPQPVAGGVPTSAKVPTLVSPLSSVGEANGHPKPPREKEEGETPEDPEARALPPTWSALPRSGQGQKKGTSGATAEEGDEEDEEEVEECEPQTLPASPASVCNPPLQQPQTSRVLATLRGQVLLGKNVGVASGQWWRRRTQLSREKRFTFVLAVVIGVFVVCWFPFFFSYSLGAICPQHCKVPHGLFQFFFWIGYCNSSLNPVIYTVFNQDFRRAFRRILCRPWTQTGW
T1 sequence (P22909 whole entry): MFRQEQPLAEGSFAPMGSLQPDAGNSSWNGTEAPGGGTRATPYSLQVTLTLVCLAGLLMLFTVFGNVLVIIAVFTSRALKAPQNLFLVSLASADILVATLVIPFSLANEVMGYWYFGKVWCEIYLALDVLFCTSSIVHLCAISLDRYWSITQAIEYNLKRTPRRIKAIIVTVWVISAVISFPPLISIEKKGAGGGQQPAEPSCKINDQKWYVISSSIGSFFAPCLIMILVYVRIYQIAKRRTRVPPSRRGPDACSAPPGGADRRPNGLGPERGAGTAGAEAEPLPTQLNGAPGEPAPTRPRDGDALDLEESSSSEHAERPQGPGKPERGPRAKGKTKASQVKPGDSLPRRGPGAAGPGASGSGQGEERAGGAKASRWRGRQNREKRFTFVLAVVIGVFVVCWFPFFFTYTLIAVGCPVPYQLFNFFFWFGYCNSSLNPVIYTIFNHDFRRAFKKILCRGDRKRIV
The experiment in a line: Binding affinity against alpha-2 adrenergic receptor was measured using radioligand ([3H]clonidine) binding assay. Format: protein assay.

The species named for series [7] is Rattus norvegicus. The experiment in a line: Compound was tested for its ability to induce catalepsy in rats. Format: functional. The gist of the method: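 Catalepsy was induced in rats with orally dosed compound as a predictor of extrapyramidal liability. ED50 (mg/kg, po) with fiducial limits by Berkson's method.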
Series [8] is described as follows: Lethal dose after administration in mouse. To be noted: in vivo, read-out: ALD50. It counts as toxicity, organism-based.
Series [9] is described as follows: Lethal dose after intraperitoneal administration in mouse. It counts as toxicity, organism-based. The following applies: in vivo, ip, read-out: ALD50.

Take `Cl.O=C1CC2(CCCC2)CC(=O)N1CCCCN1CCN(c2nsc3ccccc23)CC1` [TIOSPIRONE HYDROCHLORIDE]: the IC50 (usually the midpoint of a concentration-inhibition curve) in series [1] was greater than 1000 nM; in series [2], greater than 1000 nM; in [3] it was 142 nM; in [5] it was greater than 1000 nM; in series [6] it was greater than 1000 nM. Besides, the Kd (usually the equilibrium constant for the complex coming apart) on Dopamine receptor was 0.3337 nM. Further, the results for the ED50 in the series filed under Rattus norvegicus [4] and in the series filed under Rattus norvegicus [7] were 10.5 mg/kg and 84.4 mg/kg, respectively. For the same compound, the LD50 stood at 1850 mg/kg in series [8] and 1530 mg/kg in [9].

Source of the values: ChEMBL document CHEMBL1123413, “Synthesis and biological evaluation of 1-(1,2-benzisothiazol-3-yl)- and (1,2-benzisoxazol-3-yl)piperazine derivatives as potential antipsychotic agents” (J Med Chem, 1986).
